From PubChem
The list is not random: actives were taken first. Their share in the collection is about 2.3%.
TRPC6 inhibitor = mouse TRPC6 channel inhibition | Q61143 | HEK293-TRPC6, membrane potential dye, ACh-evoked depolarization; active compounds read low | B-score at 10 µM | actives 1.1% (n = 310,000);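 active = B-score under library mean minus 3 SD, initial fluorescence not abnormally high, positive integrated signal ratio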;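 also: B-score derived from integrated fluorescence ratio over the kinetic read; more negative B-score means stronger inhibition of depolarization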
TRPC4 inh = inhibitors of mouse TRPC4 channel; actives 0.39% (n = 300,000); AID 2247; HEK293 TRPC4beta/mu-opioid, DAMGO-evoked Fluo4 calcium flux; active compounds read low; B-score at 10 µM; Q9QUQ5;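 active = B-score over 3 SD under the library average, no early fluorescence shift, positive overall ratio signal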
Target sequence (Q9QUQ5 whole entry, looked up): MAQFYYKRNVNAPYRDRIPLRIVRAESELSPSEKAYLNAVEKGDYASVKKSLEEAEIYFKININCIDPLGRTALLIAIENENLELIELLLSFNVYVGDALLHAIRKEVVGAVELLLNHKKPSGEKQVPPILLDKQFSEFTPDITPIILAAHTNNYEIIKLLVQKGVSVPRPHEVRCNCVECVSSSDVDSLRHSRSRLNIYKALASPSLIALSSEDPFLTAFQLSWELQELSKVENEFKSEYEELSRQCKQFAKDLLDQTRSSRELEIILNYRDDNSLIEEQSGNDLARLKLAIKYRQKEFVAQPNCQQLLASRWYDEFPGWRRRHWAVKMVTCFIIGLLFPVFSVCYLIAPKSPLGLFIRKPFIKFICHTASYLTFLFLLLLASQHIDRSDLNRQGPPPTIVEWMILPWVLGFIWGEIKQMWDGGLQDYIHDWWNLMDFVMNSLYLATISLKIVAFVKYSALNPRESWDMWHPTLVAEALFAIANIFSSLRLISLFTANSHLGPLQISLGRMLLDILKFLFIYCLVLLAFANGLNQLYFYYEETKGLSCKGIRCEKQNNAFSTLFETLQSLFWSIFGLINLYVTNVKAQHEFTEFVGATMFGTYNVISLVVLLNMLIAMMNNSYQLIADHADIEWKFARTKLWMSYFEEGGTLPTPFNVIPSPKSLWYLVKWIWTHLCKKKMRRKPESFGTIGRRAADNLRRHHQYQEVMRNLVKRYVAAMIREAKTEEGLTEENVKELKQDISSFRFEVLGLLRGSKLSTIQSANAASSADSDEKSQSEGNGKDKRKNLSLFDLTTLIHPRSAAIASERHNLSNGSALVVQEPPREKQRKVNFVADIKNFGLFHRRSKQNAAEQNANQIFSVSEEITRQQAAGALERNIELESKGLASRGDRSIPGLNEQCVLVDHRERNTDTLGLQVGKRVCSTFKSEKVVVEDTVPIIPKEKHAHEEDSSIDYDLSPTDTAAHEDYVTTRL
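Assay system: HEK293 cells with stable TRPC4beta plus mu-opioid receptor expression; Probe or stimulus: DAMGO in two steps, submaximal then maximal; Dosing: single-point compound dosing; Measured by: Fluo4 calcium-dye fluorescence, kinetic read; Read-out basis: B score from integrated Fluo4 fluorescence ratio.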
TRPC4 PAM = allosterically enhances the mouse TRPC4 cation channel; B-score at 10 µM; actives 0.42% (n = 310,000); Q9QUQ5; HEK293 TRPC4beta/mu-opioid, DAMGO EC20, Fluo-4 Ca2+ flux; active compounds read high; AID 2227;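 active = B-score of calcium response area above 5 SD of library B-scores, with initial fluorescence ratio within 5 SD of library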;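 also: B-score of integrated fluorescence ratio over time as area under calcium response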
TRPC4 act = opens the mouse TRPC4 cation channel; HEK293 TRPC4beta/mu-opioid, Fluo4 calcium fluorescence; active compounds read high; actives 0.49% (n = 310,000); AID 2237; Q9QUQ5; B-score at 10 µM;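 active = B-score above 5 SD of library B-scores, and initial fluorescence ratio not above library mean plus 5 SD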;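 also: positive B-score marks a calcium rise read as TRPC4 activation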
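Assay system – TRPC4beta and mu-opioid receptor HEK293 stable cells · Measured by – Fluo4 fluorescence, kinetic · Schedule – dye loading 45 min room temperature, 110 s kinetic read · Read-out – B-scored integrated calcium fluorescence ratio · Controls – buffer and maximal DAMGO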
CR mimetic SO = yeast age-related superoxide inhibition as caloric restriction mimetic | S. cerevisiae aged cells, superoxide DHE fluorescence; active compounds read low | superoxide response (% of plate mean), % at 10 µM | actives 0.18% (n = 330,000);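 active = superoxide response under a set limit, about three screen SD below normal, cut at about 65% in these data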;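 also: yeast aged for seven days with compound at 30 °C before DHE staining; 100% = average MFI of all compound-treated wells on the plate with controls excluded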
TRPC6 activator = activators of mouse TRPC6 channel; Q61143; HEK293-TRPC6 membrane potential dye fluorescence; active compounds read high; B-score at 10 µM; actives 0.13% (n = 310,000); AID 2550;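 active = B-score of the integrated fluorescence ratio above library mean plus 3 SD, and starting fluorescence ratio within library mean plus 5 SD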;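 also: higher score means more depolarization so channel activation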
TRPC4 sel inh 2 = second check of whether TRPC6 inhibitors also affect mouse TRPC4. shares compounds with TRPC6 inhibitor. HEK293 TRPC4/MOR, membrane potential dye fluorescence; channel activated by saturating DAMGO dose. inhibition, % at 10 µM. actives 42% (n = 920). AID 2776;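 active = compounds whose fluorescence signal differed from control wells by over 3 SD, either direction, in both duplicate plates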
TRPC4 spec = mouse TRPC4 off-target activity of TRPC6 inhibitors | shares compounds with TRPC6 inhibitor | HEK293 TRPC4/mu-opioid, membrane potential fluorescence | activity change, negative = inhibition, % at 10 µM | actives 61% (n = 920) | AID 2777;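 active = rise or fall in signal beyond 3 SD of buffer-only wells in both replicate plates, either sign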;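 also: integrated kinetic ratio of fluorescence range over baseline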
HEK293 MPD ctr 2-1 = second counter-screen for TRPC6 inhibitors: parental HEK293 cells; actives 31% (n = 920); signal change vs control, % at 10 µM; AID 2779; parental HEK293 membrane potential dye fluorescence; maximal acetylcholine challenge after compound addition; shares compounds with TRPC6 inhibitor;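 active = membrane potential signal moving either way by over 3 SD of the maximum-effect control, in both duplicate plates, meaning non-specific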
HEK293 MPD ctr-1 = counter-screen for TRPC6 inhibitors: effect in parental HEK293 cells; shares compounds with TRPC6 inhibitor; parental HEK293 membrane potential dye fluorescence; membrane potential signal change, % at 10 µM; actives 60% (n = 920);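 active = membrane potential signal shifting up or down by more than 3 SD of buffer-only wells, on both duplicate plates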
HEK293 MPD ctr-2 = parental HEK293 nonspecific activity of TRPC6 modulators; membrane potential dye fluorescence; actives 51% (n = 2,400); shares compounds with TRPC6 inhibitor; membrane potential signal change, % at 10 µM; AID 488924;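 active = membrane potential signal moves up or down beyond 5 SD from buffer-only wells, on both duplicate plates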
HEK293 MPD ctr 2-2 = second check of TRPC6 modulator effects in parental HEK293 cells; AID 488926; shares compounds with TRPC6 inhibitor; actives 14% (n = 2,400); inhibition, % at 10 µM; membrane potential dye fluorescence; after compound, maximal acetylcholine stimulation;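 active = membrane potential signal drops by more than 5 SD from the mean control signal, in both duplicate plates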;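 also: plate controls were acetylcholine ECmax control wells for no effect and buffer only wells for full effect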
TRPC4/MOR mod = selectivity of TRPC6 modulators against mouse TRPC4 | shares compounds with TRPC6 inhibitor | HEK293 TRPC4/mu-opioid, membrane potential fluorescence | percent change from control (negative = decrease, positive = increase), % at 10 µM | actives 69% (n = 2,400) | AID 488927;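 active = membrane potential signal moved up or down beyond 5 SD of buffer control wells, in both duplicate plates, actives on both sides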;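 also: plate controls were assay buffer wells for no effect and DAMGO maximal-effect wells for full effect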
TRPC4 ctr inh 2 = mouse TRPC4 off-target activity of TRPC6 modulators, second screen; inhibition, % at 10 µM; actives 55% (n = 2,400); shares compounds with TRPC6 inhibitor; AID 488928; HEK293 TRPC4/mu-opioid, membrane potential dye fluorescence; stimulated with maximal-effect DAMGO;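 active = drop in membrane potential signal beyond 5 SD of the control wells in both duplicate plates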;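 also: TRPC4 counter screen for TRPC6 hits run under conditions tuned for TRPC6 not TRPC4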
TRPC6 block conf = confirmation of mouse TRPC6 inhibitors | inhibition, % at 10 µM | shares compounds with TRPC6 inhibitor | HEK293-TRPC6, membrane potential dye, ACh-evoked depolarization | actives 43% (n = 3,300);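 active = fluorescence ratio falls more than 5 SD below the full-stimulation control mean, in both duplicate runs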;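 also: integrated fluorescence ratio of peak minus minimum over baseline after agonist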
TRPC6 act confirm = confirmation of mouse TRPC6 activators; shares compounds with TRPC6 inhibitor; HEK293-TRPC6 membrane potential dye fluorescence, FDSS; activation, % at 10 µM; actives 11% (n = 2,800); AID 488961;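 active = ratio signal rise beyond 5 SD above unstimulated control wells' mean, seen in both duplicate runs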;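 also: plate controls were buffer EC0 wells for no effect and acetylcholine ECmax response for full effect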
The depositor's hits bear a star; i = inactive; / = no result given; + = active, no number.

SMILES	TRPC6 inhibitor	TRPC4 inh	TRPC4 PAM	TRPC4 act	CR mimetic SO	TRPC6 activator	HEK293 MPD ctr-2	HEK293 MPD ctr 2-2	TRPC4/MOR mod	TRPC4 ctr inh 2	TRPC6 block conf	TRPC6 act confirm	others
COc1ccc(CCn2c(=N)c(C(=O)NC3CCCC3)cc3c(=O)n4cccc(C)c4nc32)cc1	-5.26*	i	i	i	97.5	i	-121.0%*	i	-38.0%*	49.0%*	36.5%*	i
Cc1c(C)n(Cc2ccccc2)c2ncnc(NCCN(C)C)c12	-7.09*	i	i	i	106.9	i	/	/	/	/	i	i	TRPC4 sel inh 2=i;TRPC4 spec=-16.6%*;HEK293 MPD ctr 2-1=i;HEK293 MPD ctr-1=-277.0%*
CCN(C1CCCCC1)S(=O)(=O)c1ccc(S(=O)(=O)N2CCN(CCC#N)CC2)cc1	-5.55*	i	i	i	99.2	i	i	i	10.5%*	i	37.5%*	i
Cc1cc(C)n(-c2nc(SCCN(C)C)c3c4c(sc3n2)CCCC4)n1	-6.14*	i	i	95*	101.2	i	i	i	i	71.5%*	45.5%*	i
CCCn1c(N)c(N(CCOC)C(=O)c2ccc(-c3ccc(Cl)cc3)o2)c(=O)[nH]c1=O	i	i	i	i	93.5	i	/	/	/	/	/	/
Cc1ccc(O)c(C2=NCCNC(C(F)(F)F)=C2)c1	i	i	i	i	107.1	i	/	/	/	/	/	/
O=C(O)c1nc2ccccc2nc1C(=O)O	i	i	i	i	78.4	i	/	/	/	/	/	/
Cc1ccc(-n2ncc(C(=O)Nc3cc(Cl)cc(Cl)c3)c2C2CCNCC2)cc1C	-6.87*	i	i	i	/	i	/	/	/	/	i	i	TRPC4 sel inh 2=63.5%*;TRPC4 spec=-12.1%*;HEK293 MPD ctr 2-1=i;HEK293 MPD ctr-1=i
c1ccc(-c2nc3c(ccc4ccccc43)[nH]2)nc1	-6.24*	i	i	i	88.5	i	i	i	-9.0%*	28.0%*	i	i
O=C(c1cc2ccccc2o1)N1CCN(S(=O)(=O)/C=C/c2ccccc2)CC1	i	i	i	i	109.4	i	/	/	/	/	/	/
COc1ccc2nc(C)c3c(c2c1)OC(C)C3 (stereo not given)	-7.45*	i	i	i	105.6	i	/	/	/	/	i	i	TRPC4 sel inh 2=i;TRPC4 spec=-16.9%*;HEK293 MPD ctr 2-1=18.0%*;HEK293 MPD ctr-1=-236.5%*
COC(=O)c1sccc1NC(=O)c1ccccc1F	-6.29*	i	i	i	104.1	i	i	i	i	i	i	i
O=C(c1ccccc1Cl)N1CCn2c1nc1ccccc12	i	i	i	i	106.4	i	/	/	/	/	/	/
CC(=O)c1ccc(Nc2cc(C)nc3ccc(C)cc23)cc1	-9.47*	i	i	i	102.0	i	/	/	/	/	i	i	TRPC4 sel inh 2=77.0%*;TRPC4 spec=-12.1%*;HEK293 MPD ctr 2-1=14.0%*;HEK293 MPD ctr-1=-275.5%*
CN(C)c1ccc(N=Nc2ccccc2C(=O)OCC(=O)NCC2CCCCC2)cc1	i	i	i	i	96.8	i	/	/	/	/	/	/
C[C@]12C=CC(=O)C=C1CC[C@@H]1C2=CC[C@]2(C)[C@@H](C(=O)CN3CCN(c4cc(N5CCCC5)nc(N5CCCC5)n4)CC3)CC[C@@H]12	-6.69*	i	i	i	108.4	i	-238.0%*	i	-54.0%*	63.5%*	69.0%*	i
Cc1cccn2c(=O)c3cc(C(N)=S)c(=N)n(CCCOC(C)C)c3nc12	-7.27*	i	i	i	104.1	i	/	/	/	/	i	i	TRPC4 sel inh 2=i;TRPC4 spec=-19.2%*;HEK293 MPD ctr 2-1=i;HEK293 MPD ctr-1=-408.5%*
O=C(CN1CCCCCC1)NCC1CCCO1 (stereo not given)	i	i	i	i	100.9	i	/	/	/	/	/	/
O=[N+]([O-])c1cccnc1N1CCC(c2cc(-c3ccc(Cl)cc3)n[nH]2)CC1	i	i	i	i	116.2	i	/	/	/	/	/	/
CC[n+]1ccc2cc(OC)c(OC)cc2c1Cc1ccc(OC)c(OC)c1	-6.44*	i	i	i	97.3	i	-232.5%*	i	-40.0%*	i	i	i
O=S(=O)(c1ccc(SCCOc2ccc(Br)cc2)nc1)N1CCCC1	/	/	/	/	108.7	/	/	/	/	/	/	/
Fc1ccc(NC(=S)NNc2ncc(C(F)(F)F)cc2Cl)c(F)c1	-6.49*	i	i	i	98.6	i	120.5%*	i	20.5%*	i	50.5%*	/
CC1=Nc2cc(Cl)ccc2Oc2ccccc21	i	i	i	i	96.6	i	/	/	/	/	/	/
CCN(CC)C(=O)N1c2ccccc2C=Cc2ccccc21	i	i	i	i	83.4	i	/	/	/	/	/	/
COc1ccc(/C=C/C(=O)NC2CCCCCCC2)cc1S(=O)(=O)N1CCOCC1	i	i	i	i	93.6	i	/	/	/	/	/	/
